Laboratory results from ChEMBL document CHEMBL1221211, “Synthesis enables identification of the cellular target of leucascandrolide A and neopeltolide” (Nat Chem Biol, 2008).
Activity calls are given as the source filed them. The calls are words filed in the database; no cut-off is given here.

Assays:
Saccharomyces cerevisiae [1] = assay: Antifungal activity against Saccharomyces cerevisiae W303-1A in glucose agar media at 0.5 ug after 2 to 3 days by disk diffusion method; conditions: read-out: DIZ
HCT-116 [2] = assay: Induction of cell cycle arrest in human HCT116 assessed as accumulation at G2/M-phase at 100 uM after 24 hrs by FACS analysis; assay type: functional
[3] = (§1) Inhibition of bc1 complex in human A549 cells assessed as reduction in ATP production in presence of 10 mM of 2-DG; assay type: cell-based
How it was run: (§2)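 A549 cells seeded at 2500 cells/well, left 4 h, then given graded compound with or without 10 mM 2-deoxyglucose for 30 min; duplicate wells; ATP by luciferase luminescence, converted to nmol/cell via ATP standard curve; expressed as % of vehicle; IC50 from ATP decrease.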

PC-3 [4] = assay: Inhibition of cell proliferation in human PC3 cells in after 48 hrs; assay type: functional; conditions: PC-3, 48 h
143B [5] = assay: Inhibition of bc1 complex in human 143B cells assessed as reduction in ATP production in presence of […] of CCCP; assay type: cell-based
Saccharomyces cerevisiae [6] = assay: Antifungal activity against Saccharomyces cerevisiae petite strain in glucose agar media at 0.5 ug […] by disk diffusion method; assay type: functional; conditions: read-out: DIZ
How it was run: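 Petite (ρ0) W303-1A made by ethidium bromide (25 μg/ml) treatment in minimal glucose medium, regrown drug-free, identified as white colonies failing to grow on YPGly. Saturated YPD culture diluted 10-fold, spread on glucose agar; compound in 20 μl water on paper discs; 2–3 days at 30°C; zone of inhibition read.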

Saccharomyces cerevisiae [7] = assay: Antifungal activity against Saccharomyces cerevisiae W303-1A in glucose agar media at 1 ug […] by disk diffusion method; assay type: functional; conditions: read-out: DIZ
How it was run: (§3)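 W303-1A grown to saturation in YPD at RT, diluted 10-fold, spread onto YPD (2% glucose) or YPGly (3% v/v glycerol) agar; compound in 20 μl water applied to paper discs placed on agar; plates incubated 2–3 days at 30°C; growth-inhibition zone diameter read.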

143B [8] = assay: Inhibition of bc1 complex in human 143B cells assessed as reduction in oxygen uptake at 25 nM in presence of […] of CCCP; assay type: cell-based
How it was run: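 143B cells (4 × 10^6 per aliquot) in serum-free medium in stirred respirometer chamber at 37°C; O2 consumption by oxygen electrode; compound added dose-wise, then CCCP uncoupler added to test whether respiration returns.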

Saccharomyces cerevisiae [9] = assay: Effect on NADH dehydrogenase in respiratory chain of Saccharomyces cerevisiae W303-1A mitochondria at […]
A549 [10] = assay: Inhibition of bc1 complex in human A549 cells assessed as reduction in ATP production; assay type: cell-based
How it was run: as §2

HCT-116 [11] = assay: Effect on cellular respiration in human HCT116 cells assessed as increase in NADH level at 0.5 uM by fluorescence assay; assay type: functional, cell-based
How it was run: (§4)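 HCT116 cells seeded at 200 000 per collagen-coated dish, grown 41 h at 37°C, fresh medium 30–60 min; NADH autofluorescence by spinning-disk confocal microscopy (ex 350 ± 25, em 457 ± 25 nm) every 30 s at 37°C, baseline then 4 min after compound; % change from average initial vs post-addition fluorescence.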

Saccharomyces cerevisiae [12] = assay: Antifungal activity against Saccharomyces cerevisiae W303-1A harboring atg11 deficient mutant gene in galactose agar media at 50 uM after 24 hrs by spectrophotometry; assay type: functional, organism-based
HCT-116 [13] = assay: Effect on cellular respiration in human HCT116 cells assessed as increase in NADH level at 2.5 uM by fluorescence assay; assay type: functional
How it was run: as §4

Saccharomyces cerevisiae [14] = assay: Inhibition of Saccharomyces cerevisiae NADH oxidase at 10 nM
[15] = biological target: T1, Succinate dehydrogenase [ubiquinone] cytochrome b small subunit, mitochondrial (Saccharomyces cerevisiae) (UniProt P37298); assay: Effect on succinate:ubiquinone oxidoreductase activity of respiratory chain in Saccharomyces cerevisiae W303-1A mitochondria at […]
T1 sequence (whole entry): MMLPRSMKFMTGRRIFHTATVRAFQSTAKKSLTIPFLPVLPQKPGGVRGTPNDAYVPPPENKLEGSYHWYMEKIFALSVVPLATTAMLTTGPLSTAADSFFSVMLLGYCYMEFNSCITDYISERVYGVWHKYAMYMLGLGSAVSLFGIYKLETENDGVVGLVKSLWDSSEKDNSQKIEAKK

[16] = Inhibition of Saccharomyces cerevisiae Cytochrome b-c1 complex
HCT-116 [17] = assay: Induction of cell cycle arrest in human HCT116 assessed as accumulation at G1-phase at 100 uM after 24 hrs by FACS analysis; assay type: functional
Saccharomyces cerevisiae [18] = assay: Antifungal activity against Saccharomyces cerevisiae W303-1A in galactose agar media at 50 uM after 24 hrs by spectrophotometry; assay type: functional, organism-based
HCT-116 [19] = assay: Induction of cell cycle arrest in human HCT116 assessed as accumulation at S-phase at 100 uM after 24 hrs by FACS analysis; assay type: functional; conditions: HCT-116, 24 h
Saccharomyces cerevisiae [20] = assay: Antifungal activity against Saccharomyces cerevisiae W303-1A harboring kcs1 deficient mutant gene in galactose agar media at 50 uM after 24 hrs by spectrophotometry; assay type: functional, organism-based
Saccharomyces cerevisiae [21] = assay: Inhibition of cellular respiration in Saccharomyces cerevisiae W303-1A assessed as level of cytochrome b at 10 uM in presence of inhibitor; assay type: functional, organism-based
Saccharomyces cerevisiae [22] = assay: Antifungal activity against Saccharomyces cerevisiae W303-1A harboring rvs161 deficient mutant gene supersensitive strain in galactose agar media at 50 uM after 24 hrs by spectrophotometry; assay type: functional, organism-based
Saccharomyces cerevisiae [23] = assay: Antifungal activity against Saccharomyces cerevisiae W303-1A harboring snf6 deficient mutant gene in galactose agar media at 50 uM after 24 hrs by spectrophotometry; assay type: functional, organism-based
HCT-116 [24] = assay: Inhibition of cell proliferation in human HCT116 cells in after 48 hrs; assay type: functional; conditions: HCT-116, 48 h
A549 [25] = assay: Inhibition of cell proliferation in human A549 cells in after 48 hrs; assay type: functional; conditions: A549, 48 h
Saccharomyces cerevisiae [26] = assay: Effect on cytochrome c oxidase activity of respiratory chain in Saccharomyces cerevisiae W303-1A mitochondria at […]
Saccharomyces cerevisiae [27] = assay: Antifungal activity against Saccharomyces cerevisiae W303-1A in glycerol agar media at 1 ug […] by disk diffusion method; assay type: functional; conditions: read-out: DIZ
How it was run: as §3

[28] = Inhibition of bovine Cytochrome b-c1 complex; parameters: species or system Bos taurus
How it was run: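 Bovine heart mitochondrial bc1 complex purified (DEAE wash 150 mM NaCl, 150–400 mM NaCl gradient), diluted to 0.686 mg/ml in 50 mM phosphate pH 7.5, 300 mM NaCl, 0.1 g/l dodecyl maltoside; activity assayed in 40 mM potassium phosphate pH 7.4, 0.5 mM EDTA by monitoring reduction of equine cytochrome c; dose-response.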

Saccharomyces cerevisiae [29] = assay: Antifungal activity against Saccharomyces cerevisiae W303-1A harboring snf4 deficient mutant gene in galactose agar media at 50 uM after 24 hrs by spectrophotometry; assay type: functional, organism-based
A549 [30] = assay: as §1; assay type: cell-based
How it was run: as §2

CAKI-1 = assay: Cytotoxicity against human Caki1 cells; assay type: functional
HCT-116 [31] = assay: Induction of cell cycle arrest in human HCT116 assessed as accumulation at G1-phase at 10 uM after 24 hrs by FACS analysis; assay type: functional
K562 = assay: Cytotoxicity against human K562 cells; assay type: functional
OVCAR-8 = assay: Cytotoxicity against human OVCAR8 cells; assay type: functional
DU-145 = assay: Cytotoxicity against human DU145 cells; assay type: functional
SK-OV-3 = assay: Cytotoxicity against human SKOV3 cells; assay type: functional
MCF7 = assay: Cytotoxicity against human MCF7 cells; assay type: functional
PC-3 [32] = assay: Cytotoxicity against human PC3 cells; assay type: functional
HCT-116 [33] = assay: Cytotoxicity against human HCT116 cells; assay type: functional
SF-268 = assay: Cytotoxicity against human SF268 cells; assay type: functional
786-0 = assay: Cytotoxicity against human 786-0 cells; assay type: functional
A549 [34] = assay: Cytotoxicity against human A549 cells; assay type: functional
SK-MEL-5 = assay: Cytotoxicity against human SK-MEL-5 […]; assay type: functional
NCI-H226 = assay: Cytotoxicity against human NCI-H226 cells; assay type: functional
HCT-116 [35] = assay: Induction of cell cycle arrest in human HCT116 assessed as accumulation at S-phase at 10 uM after 24 hrs by FACS analysis; assay type: functional
NCI/ADR-RES = assay: Cytotoxicity against human NCI/ADR-RES cells; assay type: functional
Malme-3M = assay: Cytotoxicity against human MALME-3M cells; assay type: functional
M14 = assay: Cytotoxicity against human M14 cells; assay type: functional
HCT-116 [36] = assay: Induction of cell cycle arrest in human HCT116 assessed as accumulation at G2/M-phase at 10 uM after 24 hrs by FACS analysis; assay type: functional

C[C@@H]1C[C@@H]([C@H](O)CC2CC(=O)NC(=O)C2)C(=O)[C@@H](C)C1 [CYCLOHEXIMIDE]
zone of inhibition at 0.5 µg/disc (Saccharomyces cerevisiae [1]): 30 mm

CCCCC[C@H]1C[C@@H]2CCC[C@@H](C[C@@H](OC)C[C@@H]3C[C@@H](OC(=O)/C=C\CCc4coc(/C=C\CNC(=O)OC)n4)C[C@H](CC(=O)O1)O3)O2
Activity (HCT-116 [2]): 6% | IC50 [3]: 2.6 nM | GI50 (PC-3 [4]): 0.8 nM | inhibition (143B [5]): Dose-dependent effect | zone of inhibition at 0.5 µg/disc (Saccharomyces cerevisiae [6]): 21 mm | zone of inhibition at 1 µg/disc (Saccharomyces cerevisiae [7]): 25 mm | inhibition (143B [8]): Active | Activity (Saccharomyces cerevisiae [9]): inactive | inhibition (A549 [10]): inactive | Activity (HCT-116 [11]): Active | Activity (Saccharomyces cerevisiae [12]): Active | Activity (HCT-116 [13]): 40% | inhibition (Saccharomyces cerevisiae [14]): Active | Activity [15]: inactive | IC50 [16]: 1.8 nM | Activity (HCT-116 [17]): 61% | Activity (Saccharomyces cerevisiae [18]): Active | inhibition at 100 µM (HCT-116 [19]): 27% | Activity (Saccharomyces cerevisiae [20]): Active | inhibition (Saccharomyces cerevisiae [21]): Active | Activity (Saccharomyces cerevisiae [22]): Active | Activity (Saccharomyces cerevisiae [23]): Active | GI50 (HCT-116 [24]): 0.3 nM | GI50 (A549 [25]): 0.8 nM | Activity (Saccharomyces cerevisiae [26]): inactive | zone of inhibition at 1 µg/disc (Saccharomyces cerevisiae [27]): 36 mm | IC50 [28]: 6 nM | Activity (Saccharomyces cerevisiae [29]): Active

CC(=O)O[C@H]1C(=O)[C@@]2(C)[C@H]([C@H](OC(=O)c3ccccc3)[C@]3(O)C[C@H](OC(=O)[C@H](O)[C@@H](NC(=O)c4ccccc4)c4ccccc4)C(C)=C1C3(C)C)[C@]1(OC(C)=O)CO[C@@H]1C[C@@H]2O
inhibition (A549 [30]): inactive

COC(=O)NC/C=C\c1nc(CC/C=C\C(=O)O[C@@H]2C[C@H]3C[C@H](OC)C[C@H]4O[C@@H](CC[C@@H]4C)C[C@H](/C=C/CC(C)C)OC(=O)C[C@@H](C2)O3)co1
GI50 (CAKI-1): 670 nM | Activity (HCT-116 [31]): 71% | GI50 (K562): 280 nM | GI50 (OVCAR-8): 280 nM | GI50 (DU-145): 670 nM | GI50 (SK-OV-3): 670 nM | GI50 (MCF7): 280 nM | GI50 (PC-3 [32]): 280 nM | GI50 (HCT-116 [33]): 670 nM | GI50 (SF-268): 280 nM | GI50 (786-0): 280 nM | GI50 (A549 [34]): 670 nM | GI50 (SK-MEL-5): 670 nM | GI50 (NCI-H226): 280 nM | Activity (HCT-116 [35]): 17% | GI50 (NCI/ADR-RES): 670 nM | GI50 (Malme-3M): 670 nM | GI50 (M14): 280 nM | Activity (HCT-116 [36]): 8%

CCC[C@@H]1C[C@H](OC)C[C@H](C)C[C@@H]2C[C@@H](OC(=O)/C=C\CCc3coc(/C=C\CNC(=O)OC)n3)C[C@H](CC(=O)O1)O2 [NEOPELTOLIDE]
IC50 [3]: 1.3 nM | GI50 (PC-3 [4]): 0.3 nM | zone of inhibition at 1 µg/disc (Saccharomyces cerevisiae [7]): 33 mm | Activity (Saccharomyces cerevisiae [9]): inactive | inhibition (A549 [10]): inactive | Activity [15]: inactive | IC50 [16]: 0.6 nM | GI50 (HCT-116 [24]): 0.5 nM | GI50 (A549 [25]): 0.5 nM | Activity (Saccharomyces cerevisiae [26]): inactive | zone of inhibition at 1 µg/disc (Saccharomyces cerevisiae [27]): 46 mm | IC50 [28]: 2 nM
